High-throughput results (PubChem BioAssay)
Most compounds without a hit are left out; they make up all but 4.6% or so of the library.
TAAR1 ag: agonists of human TAAR1; Q96RJ0; CHO RD-HGA16 TAAR1, Fluo-8 calcium fluorescence; vehicle wells 0%, saturating PEA agonist 100%; activation, % at 3 µM; 360,000 compounds, 0.99% hits; AID 624467;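 active = activation above the mean activation of all test compounds in the run plus 3 SD, cut at about 38% in these data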
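Assay system: CHO-derived RD-HGA16 cells with stable Gα16 and human TAAR1; timing: 17-24 h seeding, 75 min 37 °C dye, 30 min RT; read-out: % activation from peak over basal fluorescence ratio, DMSO-to-PEA scaled; measured by: kinetic Fluo-8 calcium fluorescence; benchmarks: low control DMSO, high control PEA (EC100); doses: 3 µM single concentration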
GPR7 antagonist: antagonists of human GPR7 (neuropeptides B/W receptor 1); P48145; GPR7-expressing cells, fluorescence antagonist assay; inhibition, % at 4.4 µM; 290,000 compounds, 1.1% hits; AID 1861; in the data active = inhibition above about 16%, passing the limit was not always enough;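 note: cells stimulated with the agonist NPW; 0% = agonist with vehicle and 100% = vehicle without agonist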
Target sequence (P48145 whole entry, looked up): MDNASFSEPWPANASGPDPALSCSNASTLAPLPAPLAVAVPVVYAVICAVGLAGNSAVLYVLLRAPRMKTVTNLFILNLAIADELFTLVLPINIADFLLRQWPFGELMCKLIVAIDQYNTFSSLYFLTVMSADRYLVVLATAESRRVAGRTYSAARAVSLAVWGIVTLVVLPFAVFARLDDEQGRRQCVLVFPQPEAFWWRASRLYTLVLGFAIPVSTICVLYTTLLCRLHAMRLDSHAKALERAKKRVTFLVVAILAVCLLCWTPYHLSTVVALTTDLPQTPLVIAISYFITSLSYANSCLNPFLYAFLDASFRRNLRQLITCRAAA
TAAR1 antagonist: human TAAR1 antagonism; Q96RJ0; CHO RD-HGA16 TAAR1, Fluo-8 calcium fluorescence, antagonist; inhibition, % at 3 µM; 360,000 compounds, 1.5% hits;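 active = inhibition above a per-plate cutoff, the mean inhibition of test compounds on that plate plus 3 SD, cut at about 49% in these data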;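 note: 0% = DMSO plus EC80 beta-PEA response and 100% = DMSO alone without agonist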
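Material: CHO RD-HGA16 cells bearing hTAAR1; compound dosing: one-point dosing, 3 µM nominal final; schedule: dye loading 75 min at 37 °C, then 30 min room temperature; measured by: calcium fluorescence with Fluo-8; control set: vehicle and agonist controls; replication: n of 1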
OX1R antag-1: blocks the human orexin 1 receptor; OX1R-expressing cells, FRET antagonist read-out; O43613; 330,000 compounds, 1.8% hits; AID 485270; inhibition, % at 6.6 µM; in the data active = inhibition mostly above about 38%, no sharp cut-off; inactive = mostly below about 40%;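 note: 0% = agonist challenge alone and 100% = reference antagonist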
Target sequence (O43613 whole entry, looked up): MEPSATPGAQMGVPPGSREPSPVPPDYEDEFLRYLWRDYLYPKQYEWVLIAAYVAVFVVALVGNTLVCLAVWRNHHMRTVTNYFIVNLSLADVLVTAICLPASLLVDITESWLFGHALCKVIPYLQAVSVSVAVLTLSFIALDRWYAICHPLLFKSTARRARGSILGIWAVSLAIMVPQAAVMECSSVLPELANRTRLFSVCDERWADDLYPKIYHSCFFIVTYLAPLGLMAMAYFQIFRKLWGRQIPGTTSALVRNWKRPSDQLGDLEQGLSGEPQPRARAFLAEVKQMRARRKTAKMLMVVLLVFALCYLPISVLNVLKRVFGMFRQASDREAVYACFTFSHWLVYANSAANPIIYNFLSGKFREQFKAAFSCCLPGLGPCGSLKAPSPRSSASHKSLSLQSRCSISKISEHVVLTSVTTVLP
OX1R antag-2: antagonists of human orexin 1 receptor | O43613 | CHO/OX1R cells, Fluo-8 calcium fluorescence, orexin A | inhibition, % at 5 µM | 330,000 compounds, 0.43% hits | AID 434989;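 active = inhibition above its plate's threshold, mean inhibition of all tested compounds on the plate plus 3 SD, cut at about 37% in these data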;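 note: 0% = orexin A challenge wells and 100% = SB-334867-A antagonist wells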
CHO parental Ca: counter-screen for OX1R antagonists: effect in parental CHO cells; 330,000 compounds, 0.63% hits; AID 463079; parental CHO-K1, ATP-induced calcium, Fluo-8 fluorescence; inhibition, % at 5.6 µM;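 active = inhibition above that plate's mean sample inhibition plus 3 SD, cut at about 26% in these data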;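 note: 0% = ATP-challenged DMSO wells and 100% = DMSO wells without ATP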
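Test system: untransfected parental CHO cell line; also added: ATP stimulus; dosing: 5.6 µM, single dose; signal: calcium-sensitive Fluo-8 fluorescence; measure: percent inhibition of ATP-evoked calcium rise, normalized to controls; benchmarks: low control ATP plus DMSO, high control DMSO only; replication: one well per compound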
GPR7 antag cf: human GPR7 antagonism, confirmation assay | 2,400 compounds, 52% hits | shares compounds with GPR7 antagonist | GPR7-expressing cells, calcium fluorescence antagonist mode | inhibition, % at 4.4 µM; in the data active = inhibition above about 24%;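 note: stimulated with the GPR7 agonist NPW; 0% = agonist plus vehicle and 100% = vehicle alone without agonist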
MCHR1 antagonist: counter-screen for GPR7 antagonists: antagonists of human MCHR1; shares compounds with GPR7 antagonist; MCHR1-expressing cells, fluorescence antagonist assay; inhibition, % at 4.4 µM; 2,400 compounds, 62% hits; AID 2148; in the data active = inhibition above about 22%;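 note: 0% = vehicle with agonist and 100% = vehicle without agonist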
TAAR1 ag confirm: confirmation of human TAAR1 agonists. shares compounds with TAAR1 ag. CHO RD-HGA16 TAAR1, Fluo-8 calcium fluorescence; scaled: DMSO 0%, maximal phenethylamine 100%. activation, % at 3 µM. 2,400 compounds, 82% hits. AID 651783;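 active = activation above a cutoff set at the run's mean compound activation plus 3 SD, cut at about 39% in these data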
Ga16 nonsel ag: counter-screen for TAAR1 agonists: nonselective agonists in parental cells. shares compounds with TAAR1 ag. CHO-Ga16 parental, Fluo-8 calcium fluorescence; normalized to maximal ATP response, DMSO zero. activation, % at 3 µM. 2,400 compounds, 50% hits;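 active = activation above the run cutoff, the mean activation over all tested wells plus 3 SD, cut at about 12% in these data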;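 note: 0% = DMSO wells and 100% = maximal ATP response on the peak over basal ratio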
TAAR1 desensitize: counter-screen for human TAAR1 agonists: agonists that desensitize TAAR1; inhibition, % at 3 µM; 2,400 compounds, 46% hits; shares compounds with TAAR1 ag; CHO RD-HGA16 hTAAR1, Fluo-8 calcium, beta-PEA response inhibition;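 active = inhibition above the run cutoff, the mean inhibition of all test compounds plus 3 SD, cut at about 49% in these data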;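 note: beta-PEA stimulus applied at its EC80; loss of beta-PEA calcium signal after compound pretreatment read as receptor desensitization; 0% = DMSO with beta-PEA at EC80 and 100% = DMSO alone without agonist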
Ga16 nonsel ant: nonselective Ga16 antagonism, counter-screen. shares compounds with TAAR1 ag. CHO-Ga16 ATP-induced calcium, Fluo-8 fluorescence. inhibition, % at 3 µM. 2,400 compounds, 39% hits. AID 651952;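 active = inhibition above the plate's mean compound inhibition plus 3 SD, computed per plate, cut at about 22% in these data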;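 note: 0% = EC80 ATP with DMSO and 100% = DMSO wells without ATP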
The depositor's hits bear a star; / = no result given.

SMILES	TAAR1 ag	GPR7 antagonist	TAAR1 antagonist	OX1R antag-1	OX1R antag-2	CHO parental Ca	GPR7 antag cf	MCHR1 antagonist	TAAR1 ag confirm	Ga16 nonsel ag	TAAR1 desensitize	Ga16 nonsel ant
C=C(C)Cn1c2ccc(NC(=O)NCc3ccccc3)cc2c(=O)n1C	3.0	/	-2.8	/	/	/	/	/	/	/	/	/
CCc1ccc(NC(=O)C(CC)c2ccccc2)cc1 (centres undefined)	70.9*	31.2*	36.8	13.7	23.5	38.6*	57.6*	60.3*	67.3*	38.3*	64.5*	39.4*
CCOC(=O)c1ccc(NC(=O)COc2ccccc2CNCCc2ccccc2)cc1	81.0*	31.3*	35.7	6.7	-4.0	-1.8	46.5*	73.3*	111.3*	22.8*	85.3*	27.3*
O=C(Nc1ccnn1C1CCN(Cc2cc3ccccc3[nH]2)CC1)C1CCOC1 (centres undefined)	57.5*	81.7*	82.6*	5.2	2.3	3.5	53.3*	74.1*	31.1	23.3*	63.0*	66.1*
O=C1/C(=C\c2cc(Cl)c(O)c(Cl)c2)SC(=S)N1Cc1ccccc1	110.9*	59.6*	97.2*	/	/	/	99.9*	110.7*	187.7*	258.1*	107.1*	106.2*
Cn1cc(C=CC(=O)O)c2nccnc21	1.1	/	-23.1	/	/	/	/	/	/	/	/	/
Cc1cc(C)nc(/N=C(\N)Nc2ccc(OCCC(C)C)cc2)n1	145.5*	100.5*	103.0*	5.2	93.9*	68.0*	96.9*	105.6*	126.8*	102.6*	105.2*	93.2*
Cc1cc(C)nc(/N=C(\N)Nc2ccc(CC(=O)OC(C)C)cc2)n1	108.6*	97.0*	100.8*	16.6	67.2*	40.7*	95.4*	96.8*	119.7*	85.4*	106.4*	97.0*
CC(=O)Nc1ccc(/C=N/N2C(=O)NC(C)(c3ccc(OC(F)F)cc3)C2=O)cc1 (centres undefined)	139.7*	39.0*	97.4*	-10.3	53.4*	36.5*	98.4*	99.4*	137.9*	104.6*	104.4*	92.5*
Cc1cc(C)nc(/N=C(\N)Nc2cccc(OCc3ccccc3)c2)n1	124.3*	96.9*	106.8*	8.6	73.4*	40.1*	91.4*	105.2*	112.5*	83.2*	105.7*	90.0*
c1ccc(CNc2ncnc3c2cnn3Cc2ccccc2)cc1	101.6*	27.7*	6.5	18.8	-7.7	3.1	53.5*	50.7*	82.2*	46.5*	48.4	25.3*
COCc1cc(N2CCNC[C@H]2C)ccc1N1C[C@@H](C)O[C@@H](C)C1	1.4	/	-4.1	/	/	/	/	/	/	/	/	/
O=S1(=O)N[C@H](Cc2ccccc2)COc2cc(N3CC[C@H](O)C3)ccc21	4.6	/	-6.4	/	/	/	/	/	/	/	/	/
NC(N)=Nc1cc2ccccc2c2ccccc12	/	-6.3	/	-1.6	-3.0	-10.4	/	/	/	2.7	/	5.8
Cc1cccn2cc(-c3ccc4c(c3)NC(=O)CO4)nc12	-0.3	-6.1	-3.1	36.3	-7.0	-10.4	/	/	/	/	/	/
N#Cc1ccccc1Sc1ccccc1C(=O)Nc1ccc(Br)cc1	3.4	-2.1	31.2	27.9	-0.1	17.3	/	/	/	/	/	/
COc1cc(-c2noc(C)c2-c2ccc(N(C)C)nc2)cc(OC)c1OC	95.6*	60.3*	53.7*	74.7*	-1.5	-6.0	69.0*	67.2*	84.3*	48.1*	54.0*	31.3*
COc1ccccc1N1CN(CCc2ccccc2)CNC1=S	82.9*	30.0*	57.0*	16.9	-4.5	-19.5	5.2	-2.0	101.2*	5.1	83.8*	0.9
COCCn1c(N)c(N(Cc2ccccc2)C(=O)C(C)Oc2ccc(Br)cc2)c(=O)[nH]c1=O (centres undefined)	-0.5	/	2.1	/	/	/	/	/	/	/	/	/
Cc1cc(=O)c(C(=O)Nc2cccc(C(=O)NC3CC3)c2)nn1-c1ccccc1	0.8	/	-6.6	/	/	/	/	/	/	/	/	/
Cc1cn([C@H]2C[C@H](O)[C@@H](/C=C/C(=O)NCc3ccco3)O2)c(=O)[nH]c1=O	2.2	/	-8.7	/	/	/	/	/	/	/	/	/
CCCCCCn1c(=O)n2n(c1=O)C[C@]1(OC(=O)NC3CCCC3)CN(S(=O)(=O)c3ccc(C)cc3)C[C@]1(O)C2	-0.9	/	15.2	/	/	/	/	/	/	/	/	/
O=C(NNC(=S)NC(=O)c1ccccc1[N+](=O)[O-])c1ccccc1O	5.2	2.3	-11.4	25.3	-15.8	-18.6	/	/	/	/	/	/
CC1(c2ccc(OC(F)F)cc2)NC(=O)N(CC(=O)Nc2ccc3c(c2)OCO3)C1=O (centres undefined)	110.1*	78.3*	51.4*	-2.3	37.6	40.3*	82.5*	81.8*	106.7*	73.2*	86.9*	62.3*
N=c1c2c(-c3ccccc3)c(-c3ccccc3)n(Cc3ccco3)c2ncn1Cc1ccco1	86.2*	37.4*	46.2	20.2	37.1	31.3	79.1*	99.9*	90.8*	54.2*	75.1*	37.3*
CN1C(=O)/C(=C\c2ccc(N(C)C)cc2)OC1=S	100.2*	43.6*	62.3*	/	/	/	43.7*	51.9*	87.1*	115.8*	58.1*	67.9*
COCCn1nnnc1C(c1cc2cc(OC)ccc2[nH]c1=O)N1CCC(Cc2ccccc2)CC1 (centres undefined)	7.0	-11.1	8.2	5.7	-11.2	-6.7	/	/	/	/	/	/
O=C(CC1CCCC1)N[C@H](C(=O)N1CCC[C@H]1C(=O)NC1CCCC1)C1CCCCC1	-0.7	/	-28.6	/	/	/	/	/	/	/	/	/
Cc1ccc(O)c(NC(=S)NC(=O)Cc2ccc(Cl)cc2)c1	155.3*	99.0*	105.6*	-13.2	107.2*	99.3*	99.5*	106.5*	140.1*	117.2*	106.2*	101.7*
